Data set [1] deals with T1, Amine oxidase [flavin-containing] B (Homo sapiens, UniProt P27338).
T1 sequence (P27338 whole entry): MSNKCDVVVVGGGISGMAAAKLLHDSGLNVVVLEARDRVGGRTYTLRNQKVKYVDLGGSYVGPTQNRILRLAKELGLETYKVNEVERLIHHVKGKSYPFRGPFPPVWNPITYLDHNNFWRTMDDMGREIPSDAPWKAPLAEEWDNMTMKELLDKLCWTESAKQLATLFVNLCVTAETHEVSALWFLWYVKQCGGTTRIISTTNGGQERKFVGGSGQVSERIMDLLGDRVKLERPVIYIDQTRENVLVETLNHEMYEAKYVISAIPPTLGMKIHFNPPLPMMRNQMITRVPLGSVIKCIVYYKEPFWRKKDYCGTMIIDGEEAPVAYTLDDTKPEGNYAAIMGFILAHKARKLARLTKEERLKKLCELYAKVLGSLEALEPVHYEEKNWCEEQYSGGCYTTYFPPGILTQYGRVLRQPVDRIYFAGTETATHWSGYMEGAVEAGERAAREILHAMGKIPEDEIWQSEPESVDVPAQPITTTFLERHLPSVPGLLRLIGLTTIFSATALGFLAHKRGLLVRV
As to the kind of experiment: Inhibition of human recombinant MAOB expressed in microsomes of baculovirus-infected insect cell using kynuramine as substrate preincubated for 20 mins followed by protein addition measured after 30 mins by fluorescence assay.

The target in data set [2] is T2, Amine oxidase [flavin-containing] A (Homo sapiens, UniProt P21397).
T2 sequence (P21397 whole entry): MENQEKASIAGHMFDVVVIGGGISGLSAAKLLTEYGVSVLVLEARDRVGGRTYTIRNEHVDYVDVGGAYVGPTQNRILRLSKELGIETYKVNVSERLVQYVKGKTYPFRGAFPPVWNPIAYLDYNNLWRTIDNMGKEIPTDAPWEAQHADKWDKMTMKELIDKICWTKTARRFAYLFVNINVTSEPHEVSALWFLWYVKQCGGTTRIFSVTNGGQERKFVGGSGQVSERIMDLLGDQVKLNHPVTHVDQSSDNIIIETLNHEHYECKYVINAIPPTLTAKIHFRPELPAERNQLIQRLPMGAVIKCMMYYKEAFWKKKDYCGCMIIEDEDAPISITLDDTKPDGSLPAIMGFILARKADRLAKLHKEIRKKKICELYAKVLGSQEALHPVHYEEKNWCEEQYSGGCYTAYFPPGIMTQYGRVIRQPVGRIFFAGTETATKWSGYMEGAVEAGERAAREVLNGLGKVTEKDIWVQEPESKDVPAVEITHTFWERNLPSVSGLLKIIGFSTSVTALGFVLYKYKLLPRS
Description: Inhibition of human recombinant MAOA expressed in microsomes of baculovirus-infected insect cell using kynuramine as substrate preincubated for 20 mins followed by protein addition measured after 30 mins by fluorescence assay. In short, it runs like this: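 Recombinant human MAO A (baculovirus-infected insect cell microsomes) with kynuramine substrate; inhibitor preincubated 20 min at 37 °C, enzyme then added and incubated 30 min more. Fluorescence at ex/em 320/400 nm. Triplicates, three independent experiments.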

The target in data set [3] is Cholinesterase (Equus caballus) (UniProt P81908). As to the kind of experiment: Inhibition of equine serum BChE at 10 uM using butyrylthiocholine iodide as substrate preincubated for 20 mins followed by substrate addition measured for 5 mins by spectrophotometric Ellman's method relative to control. In short, it runs like this:
(§1)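 BChE from equine serum (13 U/mg), Ellman spectrophotometric method run in 96-well format. Seven inhibitor concentrations, 10^-4 to 10^-10 M, each in triplicate. IC50 from non-linear regression of response against log(concentration). […] Mean of three independent experiments.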

Data set [4] concerns the target Acetylcholinesterase (Electrophorus electricus, UniProt O42275). As to the kind of experiment: Inhibition of electric eel AChE using acetylthiocholine iodide as substrate preincubated for 20 mins followed by substrate addition measured for 5 mins by spectrophotometric Ellman's method.
Data set [5] is filed under the species Homo sapiens. As to the kind of experiment: Selectivity index, ratio of IC50 for human recombinant MAOA to IC50 for human recombinant MAOB.
Data set [6] addresses Cholinesterase (Equus caballus, UniProt P81908). Description: Inhibition of equine serum BChE using butyrylthiocholine iodide as substrate preincubated for 20 mins followed by substrate addition measured for 5 mins by spectrophotometric Ellman's method. Summed up:
as §1

Data set [7] concerns SH-SY5Y. Description: Cytotoxicity against human SH-SY5Y cells assessed as inhibition of cell growth after 24 hrs by MTT assay. It is filed as cell-based. In short, it runs like this: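 SH-SY5Y cells exposed 24 h at 37 °C to 0.1, 1, 5, 10 and 50 µM; viability read by MTT at 570 nm versus untreated cells. […] Means ± SD, n = 3.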
For data set [8], the system named is SH-SY5Y. Description: Neuroprotective activity against oligomycin-A-induced oxidative injury in human SH-SY5Y cells assessed as increase in cell viability at 10 uM after 24 hrs by MTT assay. It is filed as functional, cell-based. Summed up:
(§2)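 SH-SY5Y cells incubated 24 h with compound at 1 or 10 µM together with H2O2 300 µM, oligomycin-A 10 µM or rotenone 20 µM. Viability by MTT, as % of cells given neither insult nor compound. Triplicates, three repeats; mean ± SD; two-way ANOVA with Bonferroni post hoc test.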

Data set [9] concerns SH-SY5Y. Description: Neuroprotective activity against H2O2-induced oxidative injury in human SH-SY5Y cells assessed as increase in cell viability at 1 to 10 uM after 24 hrs by MTT assay. The class given is functional, cell-based. In short, it runs like this:
as §2
For orientation: Tetrazolium assays rely on reduction of a dye to a coloured formazan, in cell work by metabolically active cells.

A short description of data set [10]: Lipophilicity index, Log K of the compound at 1 mM by RP-HPLC method. The class given is physicochemical. As to conditions: 1000 µM.
Data set [11] relates to SH-SY5Y. Description: Neuroprotective activity against oligomycin-A-induced oxidative injury in human SH-SY5Y cells assessed as increase in cell viability at 1 uM after 24 hrs by MTT assay. It is filed as functional, cell-based. Summed up:
as §2

Data set [12] has as its system SH-SY5Y. As to the kind of experiment: Neuroprotective activity against rotenone-induced oxidative injury in human SH-SY5Y cells assessed as increase in cell viability at 1 uM after 24 hrs by MTT assay. The class given is functional, cell-based. Summed up: as §2

pIC50: −log10 of the molar value. Activity calls are given as the source filed them. No cut-off for these calls is given here.

Cholinesterase, sequence (P81908 whole entry): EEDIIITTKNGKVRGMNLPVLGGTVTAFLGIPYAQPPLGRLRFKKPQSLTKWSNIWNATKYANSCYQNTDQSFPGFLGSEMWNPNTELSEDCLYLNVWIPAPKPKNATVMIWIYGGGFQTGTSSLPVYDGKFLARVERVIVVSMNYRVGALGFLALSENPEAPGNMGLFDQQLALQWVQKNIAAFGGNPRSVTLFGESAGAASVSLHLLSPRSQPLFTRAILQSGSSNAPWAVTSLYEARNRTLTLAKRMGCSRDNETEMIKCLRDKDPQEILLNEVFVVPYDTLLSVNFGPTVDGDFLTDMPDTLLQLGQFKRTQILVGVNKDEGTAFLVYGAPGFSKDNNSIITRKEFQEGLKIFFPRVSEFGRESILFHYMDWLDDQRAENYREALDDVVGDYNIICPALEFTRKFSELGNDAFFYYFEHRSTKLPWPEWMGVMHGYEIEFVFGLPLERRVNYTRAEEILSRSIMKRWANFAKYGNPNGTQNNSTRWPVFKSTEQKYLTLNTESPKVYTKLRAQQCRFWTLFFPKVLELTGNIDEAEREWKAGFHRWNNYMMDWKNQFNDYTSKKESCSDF
Cholinesterase (Equus caballus), sequence (P81908 whole entry): as above
Acetylcholinesterase, sequence (O42275 whole entry): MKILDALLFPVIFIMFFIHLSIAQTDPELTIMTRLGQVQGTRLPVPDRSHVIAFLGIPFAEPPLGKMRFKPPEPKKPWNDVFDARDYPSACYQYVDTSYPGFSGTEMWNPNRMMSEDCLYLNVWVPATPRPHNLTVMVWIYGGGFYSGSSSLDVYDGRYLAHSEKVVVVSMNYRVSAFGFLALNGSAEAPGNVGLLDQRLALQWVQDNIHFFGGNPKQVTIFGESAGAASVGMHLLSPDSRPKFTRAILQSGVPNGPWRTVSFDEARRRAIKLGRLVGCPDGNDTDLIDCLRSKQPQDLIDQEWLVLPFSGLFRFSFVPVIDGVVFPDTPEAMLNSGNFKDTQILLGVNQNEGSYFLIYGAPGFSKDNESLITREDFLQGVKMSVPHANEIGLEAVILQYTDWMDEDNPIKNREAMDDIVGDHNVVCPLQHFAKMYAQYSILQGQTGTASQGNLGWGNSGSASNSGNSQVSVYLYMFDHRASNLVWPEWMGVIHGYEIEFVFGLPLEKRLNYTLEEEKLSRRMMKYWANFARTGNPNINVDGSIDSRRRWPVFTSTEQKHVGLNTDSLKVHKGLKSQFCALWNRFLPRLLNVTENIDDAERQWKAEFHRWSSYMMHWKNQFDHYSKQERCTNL

In general, pIC50 refers to the IC50 on a negative log10 scale, so that one unit is a factor of ten. For orientation: inhibition means the share of the control response that was lost under treatment. `Cc1c(C)c2ccc(OCC3CCCN(Cc4ccc(S(C)(=O)=O)cc4)C3)cc2oc1=O` (racemic): the results for the pIC50 in data set [1], in [2] and in data set [4] were 6.95, 6.68 and 6.07, respectively. Also, the inhibition in data set [3] came to 10%.
For the compound `Cc1c(C)c2ccc(OC3CCN(Cc4ccc(Cl)cc4)CC3)cc2oc1=O`, the results for the negative logarithm of the IC50 (pIC50) in data set [1], in [2] and in [4] were 6.06, 5.80 and 5.81, respectively. Further, the inhibition in data set [3] was 29%. Moreover, the Ratio IC50 in [5] was found to be 2.
Consider `Cc1c(C)c2ccc(OC3CCN(CC(=O)c4ccccc4)CC3)cc2oc1=O`, for which the pIC50 in data set [1] was 6.94; in data set [2], 5.71; in data set [4] it was 5.42. For the same compound, in data set [3], the inhibition is 45%.
On to `Cc1c(C)c2ccc(OC3CCN(Cc4ccccc4)CC3)cc2oc1=O`, for which the negative-log IC50 (pIC50) in [6] was 5.02; in data set [1], 6.35; in [2], 5.44; in [4] it was 6.11.
For `Cc1c(C)c2ccc(OCC3CCCN(Cc4cccc(Br)c4)C3)cc2oc1=O` (single isomer, unassigned; (+)) [listing 1 of 2 here], the pIC50 in data set [1] is 7.59; in data set [2] it was 6.27; in data set [4], 5.49.
As for `Cc1c(C)c2ccc(OCC3CCCN(Cc4ccccc4)C3)cc2oc1=O` (stereo in doubt; (+)-5b), the pIC50 was 5.54 in data set [6], 5.42 in data set [2] and 5.74 in data set [4].
Consider `Cc1c(C)c2ccc(OC3CCN(Cc4ccc(C#N)cc4)CC3)cc2oc1=O`, for which the pIC50 was 6.18 in [1], 5.89 in data set [2] and 6.01 in data set [4]. The inhibition in data set [3] came out at 48%. Besides, the Ratio IC50 in [5] amounted to 2.
Turning to `Cc1c(C)c2ccc(OCC3CCN(C)CC3)cc2oc1=O`, the values for the negative logarithm of the IC50 (pIC50) in [1], in data set [2] and in data set [4] were 6.53, 4.78 and 6.17, respectively. Also, in [3], the inhibition was determined as 14%.
For the compound `Cc1c(C)c2ccc(OCC3CCCN(Cc4ccc(C#N)cc4)C3)cc2oc1=O` (racemic), the negative-log IC50 (pIC50) is 7.47 in data set [1], 5.35 in data set [2] and 5.55 in [4]. The same compound registered an inhibition in data set [3] of 36%. In data set [5], the Ratio IC50 was determined as 133.
Consider `Cc1c(C)c2ccc(OCC3CCCN(Cc4cccc(Cl)c4)C3)cc2oc1=O` (racemic), for which the pIC50 is 5.33 in data set [6]; 7.44 in data set [1]; 6.01 in [2]; 4.89 in data set [7]; 5.93 in data set [4]. Further, the result in data set [8] was inactive. Also, the outcome in data set [9] was Active.
As to `Cc1c(C)c2ccc(OCC3CCCN(Cc4cccc(Br)c4)C3)cc2oc1=O` (single isomer, unassigned; (+)) [listing 2 of 2 here], the inhibition in [3] came to 36%. The Ratio IC50 in data set [5] was 21.
Regarding `CN(Cc1ccccc1)Cc1ccc(COc2ccc3c(CO)cc(=O)oc3c2)cc1`, the “log K” value in [10] was determined as 1.87.
Turning to `Cc1c(C)c2ccc(OCC3CCCN(Cc4cccc(Br)c4)C3)cc2oc1=O` (single isomer, unassigned; (-)) [listing 1 of 2 here], the inhibition in data set [3] amounted to 26%.
With `Cc1c(C)c2ccc(OCC3CCN(Cc4cccc(Cl)c4)CC3)cc2oc1=O`, the outcome in [11] was inactive. Also, the negative logarithm of the IC50 (pIC50) is 5.22 in [6], 7.05 in data set [1], 6.15 in data set [2] and 5.99 in [4].
With `Cc1c(C)c2ccc(OCCCN3CCc4ccccc4C3)cc2oc1=O`, the pIC50 in data set [6] was 6.02; in data set [1], 6.53; in data set [2], 5.57; in [4], 5.91.
Take `Cc1c(C)c2ccc(OCC3CCN(Cc4ccc(C#N)cc4)CC3)cc2oc1=O`: the negative logarithm of the IC50 (pIC50) was 6.26 in [1], 5.00 in data set [2] and 5.74 in [4]. In [3], this compound registered an inhibition of 27%.
On to `Cc1c(C)c2ccc(OCC3CCCN(Cc4ccc(F)cc4)C3)cc2oc1=O` (racemic), for which the pIC50 was 5.43 in data set [6], 6.79 in data set [1], 5.95 in data set [2] and 5.84 in [4]. Besides, the outcome in [9] and in [12] was Active.
On to `CCCCN1CCC(Oc2ccc3c(C)c(C)c(=O)oc3c2)CC1`, for which the pIC50 in [1] is 5.85; in [2], 4.62; in data set [4], 6.00. In data set [3], this compound gave an inhibition of 35%.
Turning to `COc1ccc(CN2CCCC(COc3ccc4c(C)c(C)c(=O)oc4c3)C2)cc1OC` (racemic), the outcome in [11] and in data set [8] was inactive. Further, the negative logarithm of the IC50 (pIC50) is 5.22 in data set [6]; 7.05 in [1]; 5.76 in [2]; 5.00 in data set [7]; 5.66 in data set [4].
Regarding `Cc1c(C)c2ccc(OC3CCN(C)CC3)cc2oc1=O`, the values for the pIC50 in data set [1], in [2] and in data set [4] were 6.56, 4.93 and 5.89, respectively. Moreover, the inhibition in data set [3] was determined as 11%.
With `Cc1c(C)c2ccc(OC3CCN(CCc4ccccc4)CC3)cc2oc1=O`, the pIC50 in [6] is 5.75; in [1] it was 5.60; in [2], 4.91; in data set [4] it was 5.78.
For `Cc1c(C)c2ccc(OCC3CCCN(Cc4cccc(Br)c4)C3)cc2oc1=O` (single isomer, unassigned; (-)) [listing 2 of 2 here], the values for the pIC50 in data set [1], in data set [2] and in [4] were 6.71, 5.95 and 5.76, respectively.
As for `Cc1c(C)c2ccc(OCC3CCCN(Cc4ccc(Cl)cc4)C3)cc2oc1=O` (racemic), the negative-log IC50 (pIC50) was 5.23 in [6], 7.30 in [1], 6.09 in data set [2] and 5.54 in data set [4].
Turning to `Cc1c(C)c2ccc(OCCCCN3CCc4ccccc4C3)cc2oc1=O`, the negative logarithm of the IC50 (pIC50) is 5.58 in data set [6], 6.21 in data set [1], 5.65 in data set [2] and 5.94 in data set [4].
As for `Cc1c(C)c2ccc(OC3CCN(Cc4cccc(Cl)c4)CC3)cc2oc1=O`, the negative-log IC50 (pIC50) in data set [1] is 6.55; in data set [2], 6.06; in [4], 5.97. For the same compound, the inhibition in data set [3] was found to be 28%.
For the compound `Cc1c(C)c2ccc(OCC3CCCN(Cc4ccccc4)C3)cc2oc1=O` (single isomer, unassigned; (-)), the results for the negative-log IC50 (pIC50) in [6], in data set [2] and in data set [4] were 5.09, 5.64 and 6.11, respectively.

(Values after ChEMBL document CHEMBL4425129, “Exploring Basic Tail Modifications of Coumarin-Based Dual Acetylcholinesterase-Monoamine Oxidase B Inhibitors: Identification of Water-Soluble, Brain-Permeant Neuroprotective Multitarget Agents” (J Med Chem, 2016).)
